Screens (PubChem BioAssay)
JMJD2C inh = inhibitors of human GASC-1 (JMJD2C) demethylase. Q9H3R0. GST-JMJD2C(1-420) H3K9me3 demethylation, DELFIA europium. inhibition, % at 2.35 µM. 0.069% of 330,000 active;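 active means more than half of a compound's replicate wells show inhibition beyond 50%, single wells judged on their own value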;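 further: signal counts dimethyl H3K9 product captured on neutravidin plate; 0% = median of DMSO wells and 100% = 0.3 times that DMSO median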
Target sequence (Q9H3R0 1-420 limits assumed): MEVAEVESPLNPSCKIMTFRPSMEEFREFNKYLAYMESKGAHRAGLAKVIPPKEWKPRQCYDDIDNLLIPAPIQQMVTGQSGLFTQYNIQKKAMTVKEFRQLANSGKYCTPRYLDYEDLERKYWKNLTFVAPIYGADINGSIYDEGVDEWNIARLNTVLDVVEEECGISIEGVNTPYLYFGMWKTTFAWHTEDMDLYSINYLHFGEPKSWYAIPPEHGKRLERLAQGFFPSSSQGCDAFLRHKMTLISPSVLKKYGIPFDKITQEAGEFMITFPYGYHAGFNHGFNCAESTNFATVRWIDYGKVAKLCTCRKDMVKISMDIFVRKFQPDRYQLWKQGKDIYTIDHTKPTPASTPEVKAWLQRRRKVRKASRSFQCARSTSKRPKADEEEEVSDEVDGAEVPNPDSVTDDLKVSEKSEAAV
NR3A LBD binder = NR3A (human) ligand-binding domain modulation; NR3A LBD differential scanning fluorimetry, Tm shift; 0% = protein alone, 100% = glycine-bound protein; Tm shift relative to glycine control, % at 25 µM; 2.5% of 340,000 active;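 active means melting temperature shift of at least 10% of the positive control shift, at one fixed dose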
T cell modulator = modulates CD8 T cell binding to vesicles; 2C CD8+ T cell-vesicle binding, flow cytometry; active compounds read low; response (vesicle binding), % at 7 µM; AID 2052; 0.068% of 330,000 active;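 active means response, share of CD8 T cells binding vesicles, and their 90th percentile fluorescence all below set limits, cut at about 80% in these data, passing the limit was not always enough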;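 further: values below 100% mean blocked vesicle binding to the CD8+ T cells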
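Benchmarks: naked versus QL9-loaded vesicles / Assay system: purified 2C TCR transgenic mouse naive CD8+ T cells / Technique: high-throughput flow cytometry with anti-B7-1 and anti-CD8 staining / Timing: Cell–vesicle co-incubation 1.5 h at 37 °C, staining 20 min on ice / Read-out: percent CD8+ FL2 mean versus row control / Probe or stimulus: QL9-loaded Drosophila micro-vesicles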
Rtt109 Vps75 = inhibitors of Candida albicans Rtt109/Vps75 histone acetyltransferase. purified Rtt109/Vps75, ThioGlo CoA-SH fluorescence, 4 h. inhibition, % at 34.9 µM. 0.16% of 330,000 active;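 active means inhibition of at least 50% in every replicate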
Starred values were filed as active, the others as inactive. Hits are enriched below; roughly 2.8% of the tested compounds scored in any of these assays.

`Cc1ccccc1OCCC(=O)OCC(=O)NC1CCCCC1` gave JMJD2C inh -3, NR3A LBD binder 0, T cell modulator inactive and Rtt109 Vps75 -3.
Screening S=C(NNC(=S)Nc1ccccc1)Nc1ccccc1 returned JMJD2C inh -22, NR3A LBD binder 35*, T cell modulator 243 and Rtt109 Vps75 11.
For NC(=O)[C@H]1CC2(CC(c3cccc(NC(=O)CC(c4ccccc4)c4ccccc4)c3)=NO2)CN1C(=O)CC(c1ccccc1)c1ccccc1 (stereo not given in full) the results were JMJD2C inh -3, NR3A LBD binder 17*, T cell modulator 711 and Rtt109 Vps75 -3.
For Nc1n[nH]c(C2CC2)c1N=Nc1ccc(Cl)c(Cl)c1 the results were JMJD2C inh -9, NR3A LBD binder 33* and T cell modulator 161.
`O=C(COC(=O)[C@@H]1CCCN1S(=O)(=O)c1ccc(Cl)cc1)NC12CC3CC(CC(C3)C1)C2` gave JMJD2C inh -9, NR3A LBD binder -2, T cell modulator 128 and Rtt109 Vps75 7.
Screening CCc1ccc(C(=O)Cn2ccsc2=N)cc1 returned JMJD2C inh 6, NR3A LBD binder 39*, T cell modulator 238 and Rtt109 Vps75 1.
`Cc1ccc(C)c(S(=O)(=O)N2CCCCC2CCNC(=O)C(=O)NC2CC2)c1` (stereo not given) gave JMJD2C inh -2, NR3A LBD binder -2 and T cell modulator inactive.
Screening Cc1ccc([C@@H]2[C@@H]3C(=O)N(c4ccccc4)C(=O)[C@@H]3[C@]3(Cc4ccccc4)C(=O)N(CC4CC4)CC(=O)N23)o1 returned JMJD2C inh 1, NR3A LBD binder 18*, T cell modulator 381 and Rtt109 Vps75 0.
Screening O=C(Nc1ccc(Cl)cc1)Nc1cccc2nsnc12 returned JMJD2C inh -7, NR3A LBD binder 21*, T cell modulator 151 and Rtt109 Vps75 -8.
Screening COc1ccc2cc3cc(C(=O)Nc4cc(OC)c(OC)c(OC)c4)oc3nc2c1 returned JMJD2C inh -6, NR3A LBD binder 0, T cell modulator 439 and Rtt109 Vps75 -17.
CC(OC(=O)c1ccc(NC(=O)CC#N)cc1)C(=O)Nc1nc(-c2ccccc2)cs1 (stereo not given) was read as JMJD2C inh -17, NR3A LBD binder 21*, T cell modulator 185 and Rtt109 Vps75 0.
`O=C(CN1C(=O)NC(c2ccc(F)cc2)C1=O)Nc1ccc2c(c1)OCCO2` (stereo not given) gave JMJD2C inh 4, NR3A LBD binder 0, T cell modulator 143 and Rtt109 Vps75 8.
`COc1ccccc1NC(=O)[C@@H]1CCCN1S(=O)(=O)c1ccc(Cl)cc1` gave JMJD2C inh 11, NR3A LBD binder -1, T cell modulator 133 and Rtt109 Vps75 1.
For O=C1N(c2ccccc2)C2CS(=O)(=O)CC2N1c1ccc(Cl)c(Cl)c1 (stereo not given) the results were JMJD2C inh 2, NR3A LBD binder 30* and T cell modulator 118.
`Cc1cc(Nc2ccccc2)nn1C(=O)c1ccc([N+](=O)[O-])cc1` gave JMJD2C inh 2, NR3A LBD binder 40*, T cell modulator 175 and Rtt109 Vps75 7.
For CCOC(=O)C(=Cc1ccc2c(c1)OCO2)c1ccccc1 the results were NR3A LBD binder -1 and Rtt109 Vps75 7.
`Cc1cc2nc3n(c2cc1C)CC1CC(C(=O)NCCc2cccs2)N(C)C31` (stereo not given) gave JMJD2C inh 1, NR3A LBD binder 13*, T cell modulator 321 and Rtt109 Vps75 10.
Screening COc1ccc(C(=O)CCS(=O)(=O)c2ccc(C)cc2)cc1OC returned JMJD2C inh -2, NR3A LBD binder 1, T cell modulator 201 and Rtt109 Vps75 -1.
O=C(CCCSc1nc2ccccc2[nH]1)NC1CCCCC1 was read as JMJD2C inh -1, NR3A LBD binder 0, T cell modulator 283 and Rtt109 Vps75 56*.
For O=C(Cc1ccc(Cl)cc1)NCC(=O)N1CCN(c2ccccc2)CC1 the results were JMJD2C inh 2, NR3A LBD binder 3, T cell modulator 253 and Rtt109 Vps75 2.
For Cc1ccc(O)c(-c2cc(-c3cccc(Br)c3)n[nH]2)c1 the results were JMJD2C inh -1, NR3A LBD binder 28* and T cell modulator 171.
c1ccc(CSc2ccc(-c3cccs3)nn2)cc1 was read as JMJD2C inh -4, NR3A LBD binder 19*, T cell modulator 255 and Rtt109 Vps75 -5.
`CCc1ccc(OCC(=O)NC(NC(=S)Nc2ccccc2C)C(Cl)(Cl)Cl)cc1` (stereo not given) gave JMJD2C inh 7, NR3A LBD binder 15*, T cell modulator 172 and Rtt109 Vps75 0.
O=C(Nc1nc2c(s1)CCCC2)c1ccc(Br)o1 was read as JMJD2C inh -3, NR3A LBD binder 11*, T cell modulator 188 and Rtt109 Vps75 11.
For CCN1CCN(c2oc(/C=C/c3ccccc3)nc2C#N)CC1 the results were JMJD2C inh 0, NR3A LBD binder 1, T cell modulator 226 and Rtt109 Vps75 -74.
Cc1cccc(OCC(=O)Nc2ccc(NC(=O)c3ccccc3)cc2)c1 was read as JMJD2C inh 1, NR3A LBD binder 12*, T cell modulator 0 and Rtt109 Vps75 0.
Screening CC(/C=N/NC(=O)COc1ccccc1C)=N\NC(=O)COc1ccccc1C returned JMJD2C inh 17, NR3A LBD binder 12*, T cell modulator inactive and Rtt109 Vps75 3.
`CN(C)C(CNC(=O)c1cc(S(=O)(=O)N2CCOCC2)ccc1Cl)c1cccs1` (stereo not given) gave NR3A LBD binder 0 and Rtt109 Vps75 5.
`Cc1cc(NCCCN)nc(-c2ccccc2O)n1` gave JMJD2C inh -3, NR3A LBD binder -1, T cell modulator 188 and Rtt109 Vps75 -3.
`COc1ccc(NC(=O)c2ccco2)cn1` gave JMJD2C inh 7, NR3A LBD binder -1, T cell modulator 362 and Rtt109 Vps75 8.
For CC(C)c1ccc(N(CC(=O)NC2CCCC2)C(=O)CCC(=O)Nc2ccccn2)cc1 the results were JMJD2C inh 1, NR3A LBD binder 1, T cell modulator 640 and Rtt109 Vps75 -27.
For COc1ccc(S(=O)(=O)NC(N)=NCCc2ccccc2)cc1 the results were JMJD2C inh -5, NR3A LBD binder 1, T cell modulator 576 and Rtt109 Vps75 -1.
For CC(C)=CCCC(C)CN1CCC(n2nccc2NC(=O)C2CCCC2)CC1 (stereo not given) the results were JMJD2C inh 7, NR3A LBD binder -4, T cell modulator 298 and Rtt109 Vps75 2.
Cc1[nH]c2ccccc2c1/C=N/NC(=O)c1ccc(N)cc1 was read as JMJD2C inh 10, NR3A LBD binder 11*, T cell modulator 214 and Rtt109 Vps75 6.
Oc1cccc(C2c3[nH]c4ccccc4c3CCN2Cc2ccoc2)c1 (stereo not given) was read as JMJD2C inh -13, NR3A LBD binder -1, T cell modulator 568 and Rtt109 Vps75 -2.
CCOC(=O)c1[nH]c(C)c(CN(CCc2ccc(OC)c(OC)c2)C(=O)CCCC(=O)O)c1C was read as JMJD2C inh -5, NR3A LBD binder 15*, T cell modulator 204 and Rtt109 Vps75 11.
